# SENP1 FRET inh = inhibitors of human SENP1 SUMO protease catalytic domain. Q9P0U3. recombinant SENP1 catalytic domain, CyPet-SUMO1-YPet FRET cleavage. inhibition, % at 10 µM. 360,000 compounds, 0.21% hits;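 active = inhibition at least 30% at 10 µM, raw YFP signal under a set limit, fluorescence ratio 0.5 to 1.5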;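 also: 0% = enzyme with DMSO and 100% = no enzyme wells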
#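 material = recombinant human SENP1 catalytic domain, His6-tagged | quantity = 20 pM enzyme | reagent = 25 nM SUMO1 FRET substrate | compound dosing = 10 µM single point, 0.5% DMSO | timing = 50 min enzyme reaction, room temperature, light-protected | detection = FRET, CFP and YFP emission | control set = no-enzyme low, enzyme-DMSO high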
# SENP7 block = SENP7 protease inhibition | inhibition, % at 5 µM | recombinant SENP7, Z-RLRGG-aminoluciferin luminescence, 40 min | Q9BQF6 | 330,000 compounds, 1.5% hits;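 active = inhibition above about 50% at the single test dose, limit read from the data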;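 also: plate controls were DMSO with enzyme for no effect and no enzyme buffer wells for full effect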
# SENP8 block-1 = blocks human SENP8 cleavage of Nedd8 substrate. Q96LD8. recombinant SENP8, Nedd8 substrate fluorescence. 360,000 compounds, 0.64% hits. AID 602440. inhibition, % at 20 µM; in the data active = inhibition mostly above about 40%, no sharp cut-off; inactive = mostly below about 27%
# Target sequence (Q96LD8 whole entry, looked up): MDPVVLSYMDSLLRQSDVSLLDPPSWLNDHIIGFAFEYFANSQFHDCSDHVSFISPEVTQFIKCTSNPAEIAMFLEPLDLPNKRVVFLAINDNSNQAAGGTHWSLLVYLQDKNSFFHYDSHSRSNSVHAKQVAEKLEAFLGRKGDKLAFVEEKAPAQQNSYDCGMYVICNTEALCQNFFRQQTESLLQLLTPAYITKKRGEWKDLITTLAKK
# SENP8 block-2 = SENP8 protease inhibition. Q96LD8. purified SENP8, Z-RLRGG-aminoluciferin cleavage, luminescence. inhibition, % at 10 µM. 330,000 compounds, 1.2% hits. AID 2540; in the data active = inhibition above about 50%
# SENP6 block = SENP6 protease inhibition. Q9GZR1. Recombinant SENP6 catalytic domain, aminoluciferin luminescence. inhibition, % at 10 µM. 330,000 compounds, 1.8% hits. AID 2599;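 active = inhibition above about 50% at the single tested dose, limit read from the data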;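 also: plate controls were DMSO wells with enzyme for no effect and DMSO wells lacking enzyme for full effect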
# Numbers without * were called inactive; · = not tested or not shown. A selection: hits, their analogues and other compounds. The true share with any hit is near 2.5%.
SMILES,SENP1 FRET inh,SENP7 block,SENP8 block-1,SENP8 block-2,SENP6 block
COc1cc([N+](=O)[O-])ccc1-c1ccc(/C=C2\C(=O)ON=C2c2ccccc2)o1,1,·,32,·,·
CCOC(=O)c1[nH]c(C)c(C(=O)C(C)C)c1C,2,-13,4,-11,-14
COc1ccc(C(=O)Cn2nc(CNc3ccc(Br)cc3)[n+]3c2CCCCC3)cc1,1,11,24,0,12
COc1cc(N=Nc2ccc(Br)cc2)cc(C=O)c1O,10,·,44*,·,·
CCOc1ccc(C(=O)NCC(=O)OCc2nnc(-c3ccccc3)o2)cc1OCC,0,3,4,1,-18
CC1(O)c2ccccc2C(=O)N1CCc1ccccc1F (centres undefined),0,10,53*,-4,4
CCOC(=O)c1nn(-c2ccccc2)cc1O,1,2,-38,10,-7
CC(C)=CCc1c2c(c3occ(-c4ccc(O)c(O)c4)c(=O)c3c1O)C=CC(C)(C)O2,0,·,26,·,·
COc1ccc(N=NC2=C(O)CC(C)(C)CC2=O)cc1,15,4,28,-3,-1
COc1ccc(-c2nc3ccccn3c2C=O)cc1,-2,55*,-8,48,62*
Cc1ncc(N=Nc2ccccc2Cl)c(-c2ccccc2)n1,-5,2,22,5,9
O=C1C2C3C=CC(C3)C2C(=O)N1CNc1ccc(O)cc1 (centres undefined),·,18,·,13,72*
COc1cccc(N=Nc2c(=O)[nH]n3c(C)cc(C)nc23)c1,3,6,22,0,-3
Cc1cccc2nc(COc3ccc(-c4ccccc4)cc3)cn12,·,95*,·,92*,94*
N#Cc1ccc(NC(=O)CSc2cn[nH]n2)cc1,1,1,23,-13,-27
O=C(N/N=C/c1ccccc1OCC(=O)N1CCCC1)C(=O)Nc1ccccc1F,3,61*,-2,34,70*
O=C(O/N=C/c1ccc2c(c1)OCO2)c1ccccc1Cl,·,80*,·,84*,86*
Cc1ccc(C(NC(=O)C(C)C)c2cc([N+](=O)[O-])c3cccnc3c2O)cc1 (centres undefined),-4,-5,55*,1,2
CC(=O)c1ccc(NC(=S)Nc2cccc3ccccc23)cc1,-5,53*,-390,65*,91*
COc1ccc(NS(=O)(=O)c2ccc(NC(=S)NC(=O)c3cccc(F)c3)cc2)nn1,3,80*,17,85*,92*
O=C1CN(C(=O)COc2c(F)c(F)cc(F)c2F)c2ccccc2N1,0,-2,8,-8,-18
CC1=NN(c2ccccc2)C(=O)/C1=C/c1c(O)n(-c2ccc(F)cc2)[nH]c1=O,4,-2,31,31,58*
COc1ccc(CN2CCCC2C(=O)Nc2ccc(OC)c(OC)c2)cc1OC (centres undefined),3,64*,-4,-3,-19
Cc1c(C(=O)N(C)Cc2ccc(F)cc2)sc(=O)n1Cc1ccc(Cl)c(Cl)c1,-2,·,0,·,·
Cc1ccc2nc(-c3ccc(SCC(=O)Nc4ccc5c(c4)OCCO5)nc3)[nH]c2c1,0,51*,-372,-11,-27
SMILES,SENP1 FRET inh,SENP7 block,SENP8 block-1,SENP8 block-2,SENP6 block
N#C/C(=C\c1ccc(O)c(O)c1)C(=O)c1ccc(O)c(O)c1,3,45,11,81*,83*
Cc1cccc(C(=O)NC2CCCCCCC2)c1,-2,5,12,-13,11
Cc1cccc(NC(=S)NNC(=O)c2ccc3c(c2)OCO3)c1,-1,7,-11,13,24
C[C@]12CCC[C@H](O1)c1c(cc3c(c1O)C(=O)c1c(O)cc(O)cc1C3=O)O2,31*,-7,58*,-10,-10
O=C1c2cc([N+](=O)[O-])ccc2-c2cc(Br)c(N=C(NO)C(F)(F)F)cc21,69*,·,15,·,·
COc1ccc(NC(=O)C2(C)Cc3c(-c4cccc(C(N)=O)c4)ccnc3O2)cn1 (centres undefined),-3,·,13,·,·
O=[N+]([O-])c1ccc2nc(-c3ccc(Cl)cc3)n(OCc3ccccc3)c2c1,1,60*,-2,16,75*
